From PubChem BioAssay
Compounds with a hit are over-represented: about 2.9% of the library has one in this group of screens.
SENP8 block-1 – inhibitors of human SENP8 protease. Q96LD8. recombinant SENP8, Nedd8 substrate fluorescence. inhibition, % at 20 µM. hit rate 0.64% among 360,000; in the data active means inhibition mostly above about 40%, no sharp cut-off; inactive means mostly below about 27%
Target sequence (Q96LD8 whole entry, looked up): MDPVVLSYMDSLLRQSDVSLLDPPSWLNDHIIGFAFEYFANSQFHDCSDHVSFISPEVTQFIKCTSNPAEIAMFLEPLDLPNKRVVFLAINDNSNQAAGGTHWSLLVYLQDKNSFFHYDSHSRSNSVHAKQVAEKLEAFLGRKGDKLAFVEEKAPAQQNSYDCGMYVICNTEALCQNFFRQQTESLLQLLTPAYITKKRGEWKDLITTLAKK
HSP90 inh – inhibitors of HSP90 luciferase refolding in rabbit reticulocyte lysate; luciferase refolding luminescence, 3 h; hit rate 0.91% among 290,000; inhibition, % at 5.6 µM;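 active means inhibition above the screen-wide mean plus 3 SD, computed separately per campaign, cut at about 16% in these data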;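 further: inhibitors lower the luminescence because luciferase stays unfolded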
SENP7 block – blocks the human protease SENP7; Q9BQF6; recombinant SENP7, Z-RLRGG-aminoluciferin luminescence, 40 min; inhibition, % at 5 µM; hit rate 1.5% among 330,000; AID 434973;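 active means inhibition above about 50% at the single test dose, limit read from the data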
Target sequence (Q9BQF6 706-1050 limits assumed): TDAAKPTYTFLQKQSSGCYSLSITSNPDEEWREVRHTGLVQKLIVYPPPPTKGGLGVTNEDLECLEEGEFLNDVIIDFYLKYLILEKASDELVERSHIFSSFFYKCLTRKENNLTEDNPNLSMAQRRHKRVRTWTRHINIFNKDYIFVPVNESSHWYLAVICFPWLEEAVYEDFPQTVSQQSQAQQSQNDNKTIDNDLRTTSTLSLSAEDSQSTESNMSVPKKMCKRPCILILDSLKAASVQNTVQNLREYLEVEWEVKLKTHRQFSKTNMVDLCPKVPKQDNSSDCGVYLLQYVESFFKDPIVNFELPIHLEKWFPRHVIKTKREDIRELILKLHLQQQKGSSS
SENP8 block-2 – inhibitors of human SENP8 protease. Q96LD8. purified SENP8, Z-RLRGG-aminoluciferin cleavage, luminescence. inhibition, % at 10 µM. hit rate 1.2% among 330,000. AID 2540; in the data active means inhibition above about 50%
SENP6 block – SENP6 protease inhibition; inhibition, % at 10 µM; AID 2599; hit rate 1.8% among 330,000; Q9GZR1; Recombinant SENP6 catalytic domain, aminoluciferin luminescence;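 active means inhibition above about 50% at the single tested dose, limit read from the data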
SENP1 inh – blocks the human SENP1 SUMO protease catalytic domain; Q9P0U3; inhibition, % at 10 µM; hit rate 0.21% among 360,000; recombinant SENP1 catalytic domain, CyPet-SUMO1-YPet FRET cleavage;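 active means inhibition at least 30% at 10 µM, raw YFP signal under a set limit, fluorescence ratio 0.5 to 1.5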
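Material: hSENP1 catalytic domain, recombinant; medium: Tris pH 8 with BME, BSA, NP40 and catalase; compound: single concentration of 10 µM compound, 0.5% DMSO final; technique: FRET read of cyan and yellow fluorescence; timing: 50 min enzyme reaction, room temperature, light-protected; reagent: SFCypet-SUMO1-SFYpet substrate at 25 nM; control set: no-enzyme low, enzyme-DMSO high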
Of the large screens only hits and unclear results are named; the others gave an inactive call.

O=C(O)c1ccc(CSC2CCCCC2)cc1	SENP8 block-2 50.9, SENP6 block 58.4
CCOc1cc(/C=C2\SC(=S)N(NC(=O)c3cccnc3)C2=O)ccc1O	SENP1 inh 50.3
CCN(CC)c1ccc(/C=C(/C#N)c2nc3ccccc3[nH]2)c(OC(C)C)c1	HSP90 inh 16.1
Cc1nn(-c2ccccc2)c(Cl)c1/C=C1\SC(=S)N(CCCCCC(=O)O)C1=O	SENP8 block-1 53.5
CC(C)(C)c1cc[n+](-c2[nH]c(=O)sc2/C=N/NC([S-])=Nc2ccccc2)cc1	SENP8 block-1 25.0, SENP1 inh 45.5
CC(C)(C)n1ncc2c(=O)n(CC(=O)NCc3ccc(F)cc3)cnc21	HSP90 inh 16.4
CN1CCS/C1=C\C=C1/SC(=S)N(CC(=O)O)C1=O	SENP1 inh 67.8 (no result: SENP7 block, SENP8 block-2, SENP6 block)
CC1CCN(c2nc3ccc(C(=O)N4CCN(Cc5ccc6c(c5)OCO6)CC4)cc3s2)CC1	HSP90 inh 57.6
O=c1c2ccccc2sc2ccc(Cl)cc12	SENP7 block 57.7
Nc1nc(-c2ccccc2)c(N=Nc2cccnc2)s1	SENP8 block-1 48.4
COC(=O)[C@]1(C)N[C@H](CN(C)C(=O)Nc2ccc(OC)cc2)[C@@H]2C(=O)N(Cc3ccccc3)C(=O)[C@@H]21	none (no result: HSP90 inh)
O=C(O)c1cccc(NC(=O)c2ccc3c(c2)C(=O)N(Cc2ccco2)C3=O)c1	SENP7 block 88.1, SENP8 block-2 84.1, SENP6 block 88.8
O=c1c2ccccc2c(C=Nc2cccc(S(=O)(=O)NC3=NCCCCC3)c2)c(O)n1Cc1ccccc1	SENP6 block 52.8
O=C(COc1ccc(F)cc1)c1ccc2c(c1)CCCC2	none
C=CCN1C(=O)C2(NNc3ccccc3O2)c2ccccc21 (centres undefined)	SENP1 inh 80.8
CSc1nc2ccc3nc(NC(=O)c4cccs4)sc3c2s1	none
OCCNC(=S)Nc1ccc(Cl)c(Cl)c1	none
C=C(C)C1CC=C(C)/C(=N\NC(=O)CNc2cccc3ccccc23)C1 (centres undefined)	SENP6 block 59.7
Cn1cc(/C=C2\SC(=O)N(c3ccc(O)cc3)C2=O)c2ccccc21	SENP6 block 63.7
CC(=O)Nc1cccc(NC(=S)Nc2cccc3ccccc23)c1	none
COc1cc(/C=C2\SC(=S)N(NC(=O)c3ccncc3)C2=O)ccc1O	SENP1 inh 48.8
Cc1nn(-c2ccccc2)c2c1C(c1ccccc1)C(C#N)=C(N)O2 (centres undefined)	SENP7 block 52.1
CCOc1cc(C2CC(=O)N3CN(C4CCCCC4)CSC3=C2C#N)ccc1O (centres undefined)	SENP8 block-1 66.3
CS/C(N)=N/N=C/c1ccc2c(c1)OCO2	SENP7 block 50.3
C=CCN1C(=O)/C(=C\C=C2\N(C)c3ccccc3C2(C)C)SC1=S	SENP8 block-1 55.5
Cc1ccccc1/C=C1\Oc2ccccc2C1=O	SENP7 block 51.1, SENP8 block-2 62.9, SENP6 block 78.5 (no result: HSP90 inh)
O=C(/C=C/c1ccc2c(c1)OCO2)Nc1nc(-c2ccc(F)cc2F)cs1	none (no result: SENP8 block-1, SENP1 inh)
c1ccc(-c2cn3nc(-c4ccccc4)cnc3n2)cc1	none (no result: SENP7 block, SENP8 block-2, SENP6 block)
O=C1c2ccccc2C2N1CCCN2C(=O)c1sc2ccccc2c1Cl (centres undefined)	none (no result: HSP90 inh, SENP7 block, SENP8 block-2, SENP6 block)
OC(COCC1CC=CCC1)Cn1cnc2ccccc21 (centres undefined)	none
CCCCc1ccc(CC2S/C(=C(\C#N)C(=O)N3CCOCC3)N(c3ccccc3)C2=O)cc1 (centres undefined)	SENP1 inh 33.5
CCCN1C(=O)/C(=C/C=C2\N(CC)c3ccccc3C2(C)C)SC1=S	SENP8 block-1 44.3
Oc1cccc2cnccc12	none
CCC(C(=O)OC)n1cnc2c(nnn2-c2ccc(F)cc2)c1=O (centres undefined)	none
O=C(O)CSc1ccc(NC(=O)Nc2ccccc2F)cc1	SENP7 block 98.5, SENP8 block-2 95.3
COc1ccc2nc(-c3ccco3)c(-c3ccco3)nc2c1	none
Cc1csc(NC(=O)/C=C/c2ccc3c(c2)OCO3)n1	SENP7 block 61.3, SENP6 block 77.0
Nc1n[nH]c(N)c1N=Nc1ccc(F)cc1	SENP8 block-1 41.4
O=C(Cc1ccc(Cl)cc1)OCC(=O)N1CCCCCC1	none (no result: HSP90 inh)
COc1ccc(-c2ccc3c(c2)C2CC3CCN2S(=O)(=O)c2ccccc2C)cc1 (centres undefined)	none (no result: HSP90 inh, SENP7 block, SENP8 block-2, SENP6 block)
O=[N+]([O-])c1cc2c(cc1C=Nc1ccccc1)OCO2	SENP6 block 57.5
CN(/N=C/c1ccc2c(c1)OCO2)c1ccccc1	SENP7 block 57.1, SENP8 block-2 64.2, SENP6 block 63.0
Cn1c(NCc2ccc(Cl)cc2)nc2ccccc21	none
N#CC1=C(N)Oc2cc(N)ccc2C1c1cccnc1 (centres undefined)	none
CN(C)c1ccc(Cc2cc3c(O)ccc(O)c3cc(Cc3ccc(N(C)C)cc3)c2=O)cc1	SENP8 block-1 51.7 (no result: HSP90 inh, SENP7 block, SENP8 block-2, SENP6 block)
O=C(NCC1CCCO1)c1cn(Cc2ccccc2)nc1-c1ccc(Cl)cc1 (centres undefined)	none (no result: HSP90 inh)
COCC(=O)OC1CCn2c1nc1c2C(=O)C(C)=C(NC(C)=O)C1=O (centres undefined)	SENP8 block-1 96.2 (no result: HSP90 inh, SENP7 block, SENP8 block-2, SENP6 block)
CC(=O)Nc1nc(C)c(-c2csc(Nc3ccccn3)n2)s1	SENP7 block 79.3, SENP8 block-2 74.0, SENP6 block 87.3
CC(C)Cc1nnc(NC(=O)CN2C(=O)NC3(CC(C)CC(C)(C)C3)C2=O)s1 (centres undefined)	none (no result: HSP90 inh)
O=C(Cn1ncc(Cl)c(Cl)c1=O)Nc1ccc2c(c1)OCO2	none (no result: HSP90 inh)
Nc1n[nH]c(N)c1N=Nc1ccccc1F	SENP8 block-1 34.3
Oc1c(N=Nc2nn[nH]n2)ccc2ccccc12	SENP8 block-1 54.6 (no result: HSP90 inh, SENP7 block, SENP8 block-2, SENP6 block)
Cc1ccc2nc(SCC(=O)NCCc3ccccc3)nc(=O)n2c1	none (no result: HSP90 inh)
O=C1NCCCC2c3cc(O)c4ccccc4c3OC12N1CCCCC1 (centres undefined)	SENP8 block-2 62.8, SENP6 block 71.1 (no result: SENP8 block-1, SENP1 inh)
O=C(Nc1nc2ccc(S(=O)(=O)N3CCCC3)cc2s1)c1cccs1	none
COc1ccc(Cl)cc1NC(=O)c1cnc2sccn2c1=O	none
NS(=O)(=O)c1ccc(S(=O)(=O)N2CCN(C3CCCC3)CC2)cc1	none
COc1ccc(NS(=O)(=O)c2ccc(NC(=S)NC(=O)c3cccc(F)c3)cc2)nn1	SENP7 block 80.4, SENP8 block-2 84.5, SENP6 block 92.0
Cc1nc(NC(=O)c2ccc(Cl)cc2)sc1-c1csc(Nc2cccc(F)c2)n1	HSP90 inh 68.7 (no result: SENP8 block-1, SENP7 block, SENP8 block-2, SENP6 block, SENP1 inh)
CCCCN(C)C(=O)c1sc(=O)n(Cc2c(C)cccc2C)c1C	none (no result: HSP90 inh, SENP7 block, SENP8 block-2, SENP6 block)
O=C1C=C(O)c2[nH]c(=O)ccc2C1=O	SENP8 block-1 64.3 (no result: HSP90 inh, SENP7 block, SENP8 block-2, SENP6 block)
Cc1ccc(S(=O)(=O)NCCCNS(=O)(=O)c2ccccc2Br)cc1	none (no result: HSP90 inh, SENP8 block-2, SENP6 block)
CCC(=O)N(C)C[C@H]1Oc2cc(-c3ccccc3F)ccc2S(=O)(=O)N([C@H](C)CO)C[C@H]1C	none (no result: HSP90 inh, SENP7 block, SENP8 block-2, SENP6 block)
